According to ChEMBL document CHEMBL3421632, “Rational design of triazololipopeptides analogs of kisspeptin inducing a long-lasting increase of gonadotropins” (J Med Chem, 2015):
Values belong to the molecule of their own block, whether it stands above or below them. The source made the active and inactive calls. The calls are words filed in the database; no cut-off is given here. *1 amine or outer side, *2 acyl side, *3 side chain or, on linkers, in order; H or OH if unused. Where a SMILES comes first, the peptide text is derived from it. Side-chain parts run from the residue outwards. [ ]: non-standard residue; d: D form. The star is where a group is joined. Glyψ(1,4-Tz)Leu = CC(C)C[C@@H](C(=O)[*:2])n1cc(CN[*:1])nn1; X1 = O=C(Cn1cc([C@H](Cc2ccccc2)N[*:1])nn1)[*:2]; γGlu = O=C(O)[C@H](CCC(=O)[*:2])N[*:1]; Palmitoyl = CCCCCCCCCCCCCCCC(=O)*

Key:
[1] = Drug metabolism in Ile-de-France ewe serum treated with 50 uM Ac-Tyr-Asn-Trp-Asn-Ser-Phe-azaGly-Leu-Arg-Tyr-NH2 assessed as retention time incubated for 6 hrs by LC-MS method; format: ADME, cell-free, Ovis aries; conditions: sheep
Ovis aries [2] = assay: Increase in total plasma LH level in anoestrus Ile-de-France ewe at 15 nmol, iv by radioimmunoassay; format: functional
How it was run: (§1)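 Intact acyclic anoestrous Ile-de-France ewes (3–5 y, 55–70 kg), jugular catheter placed the day before. Single iv bolus of 1–15 nmol/ewe. Basal LH taken every 10 min for 30 min, then every 10 min for 2 h, every 20 min for 4 h, then hourly. Plasma LH by RIA (1051-CY-LH standard, sensitivity 0.1 ng/mL). Peak, duration and AUC derived; mean ± SEM, N = 4–6.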

Ovis aries [3] = assay: Increase in peak plasma LH level in anoestrus Ile-de-France ewe at 1 nmol, iv by radioimmunoassay (reference value: 0.3 +/- 0.09 ng/ml); format: functional; how it was run: as §1
Ovis aries [4] = assay: Increase in FSH level in anoestrus Ile-de-France ewe at 5 nmol, iv by radioimmunoassay; format: functional, organism-based
How it was run: (§2)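 Intact acyclic anoestrous Ile-de-France ewes (3–5 y, 55–70 kg), jugular catheter placed the day before. Single iv bolus. Basal sampled every 10 min for 30 min, then every 10 min for 2 h, every 20 min for 4 h, then hourly. Plasma FSH measured by RIA with Tucker reagents (sensitivity 0.1 ng/mL), AUC computed; mean ± SEM, N = 4–6.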

KiSS-1 receptor = KiSS-1 receptor (Homo sapiens, UniProt Q969F8); assay: Agonist activity at human wild-type KISS1R expressed in HEK293 cells assessed as induction of intracellular Ca2+ mobilization after 30 mins by Fluo4 NW Ca2+ assay; format: functional, cell-based
How it was run: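 HEK293 stably expressing HA-tagged wild-type human KISS1R, plated 40 000 cells/well 48 h prior. Loaded with Fluo4 NW dye 30 min at 37 °C plus 30 min at rt. Basal read 5× at 7 s intervals, compound added (final 1 pM–1 μM), Ca2+ followed 7 min. Mean basal subtracted, AUC plotted against concentration, sigmoid fit gives EC50. Nontransfected HEK293 served as control.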

Ovis aries [5] = assay: Increase in time duration of increase of plasma LH level in anoestrus Ile-de-France ewe at 15 nmol, iv by radioimmunoassay; format: functional; how it was run: as §1
Ovis aries [6] = assay: Increase in maximal amplitude of plasma LH level in anoestrus Ile-de-France ewe at 1 to 15 nmol, iv by radioimmunoassay; format: functional, organism-based; how it was run: as §1
Ovis aries [7] = assay: Increase in peak plasma LH level in anoestrus Ile-de-France ewe at 15 nmol, iv by radioimmunoassay relative to untreated control; format: functional; how it was run: as §1
Ovis aries [8] = assay: Increase in FSH level in anoestrus Ile-de-France ewe at 1 nmol, iv by radioimmunoassay; format: functional, organism-based; how it was run: as §2
Ovis aries [9] = assay: Increase in total plasma LH level in anoestrus Ile-de-France ewe at 1 to 15 nmol, iv by radioimmunoassay; format: functional, organism-based; how it was run: as §1
Ovis aries [10] = assay: Increase in time duration of increase of plasma LH level in anoestrus Ile-de-France ewe at 1 to 15 nmol, iv by radioimmunoassay; format: functional, organism-based; how it was run: as §1
Ovis aries [11] = assay: Increase in peak plasma LH level in anoestrus Ile-de-France ewe at 5 nmol, iv by radioimmunoassay relative to untreated control; format: functional; how it was run: as §1
[12] = target: Neuropeptide FF receptor 1 (Homo sapiens, UniProt Q9GZQ6); assay: Agonist activity at human NPFF1R expressed in CHO cells assessed as effect on forskolin-induced cAMP accumulation after 15 mins by luminescence based assay; format: functional, cell-based
How it was run: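 CHO cells stably expressing hNPFF1R (Gαi-coupled), transfected with GloSensor; seeded 30 000 cells/well 24 h before, PBS-washed twice, loaded with GloSensor cAMP reagent 2 h. Compound added, luminescence read 15 min, then 300 nM forskolin + 0.25 mM IBMX added and read a further 120 min. Signal AUC plotted against concentration, sigmoid fit for EC50.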

Homo sapiens = species: Homo sapiens; assay: Selectivity index, ratio of EC50 for human NPFF1R to EC50 for human wild-type KISS1R
Ovis aries [13] = assay: Increase in peak plasma LH level in anoestrus Ile-de-France ewe at 5 nmol, iv by radioimmunoassay (reference value: 0.2 +/- 0.09 ng/ml); format: functional; how it was run: as §1
Ovis aries [14] = assay: Increase in peak plasma LH level in anoestrus Ile-de-France ewe at 15 nmol, iv by radioimmunoassay (reference value: 0.3 +/- 0.15 ng/ml); format: functional; how it was run: as §1
Ovis aries [15] = assay: Increase in total plasma LH level in anoestrus Ile-de-France ewe at 1 nmol, iv by radioimmunoassay; format: functional; how it was run: as §1
Ovis aries [16] = assay: Increase in FSH level in anoestrus Ile-de-France ewe at 15 nmol, iv by radioimmunoassay; format: functional, organism-based; how it was run: as §2
Ovis aries [17] = assay: Increase in maximal amplitude of plasma LH level in anoestrus Ile-de-France ewe at 5 nmol, iv by radioimmunoassay (reference value: 0.6 +/- 0.5 ng/ml); format: functional; how it was run: as §1
[18] = Stability in Ile-de-France ewe serum assessed as intact compound level at 50 uM incubated for 1 hr by HPLC method; format: ADME, cell-free, Ovis aries; conditions: sheep, BLD = below limit of detection
How it was run: (§3)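 Ile-de-France ewe serum, stored at −20 °C and preheated 30 min at 39 °C. Peptide at 50 μM final, with L-phenylalaninol internal calibrator, incubated at 39 °C. Proteins precipitated with MeCN and spun; supernatant run on RP-HPLC (2–52% MeCN/0.1% TFA over 5 min, UV 214 nm, plus MS). Intact peak given as % of t = 0 area; five independent experiments.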

Ovis aries [19] = assay: Increase in total plasma LH level in anoestrus Ile-de-France ewe at 5 nmol, iv by radioimmunoassay; format: functional, organism-based; how it was run: as §1
[20] = Stability in Ile-de-France ewe serum assessed as intact compound level at 50 uM incubated for 6 hrs by HPLC method; format: ADME, cell-free, Ovis aries; conditions: female, sheep, read-out: Stability; how it was run: as §3
Ovis aries [21] = assay: Increase in duration of increase of plasma LH level in anoestrus Ile-de-France ewe at 5 nmol, iv by radioimmunoassay; format: functional; how it was run: as §1

Chain of KiSS-1 receptor (Q969F8 whole entry): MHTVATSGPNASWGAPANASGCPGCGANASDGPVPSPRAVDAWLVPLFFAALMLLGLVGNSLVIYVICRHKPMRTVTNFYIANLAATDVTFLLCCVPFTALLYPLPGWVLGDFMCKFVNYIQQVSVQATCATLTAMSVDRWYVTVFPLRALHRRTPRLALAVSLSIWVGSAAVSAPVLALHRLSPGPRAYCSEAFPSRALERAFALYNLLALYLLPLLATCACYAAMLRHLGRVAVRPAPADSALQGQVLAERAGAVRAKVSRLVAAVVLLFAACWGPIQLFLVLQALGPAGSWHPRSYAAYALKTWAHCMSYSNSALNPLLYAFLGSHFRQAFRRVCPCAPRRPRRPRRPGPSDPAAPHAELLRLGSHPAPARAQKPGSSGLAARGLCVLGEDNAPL
Chain of Neuropeptide FF receptor 1 (Q9GZQ6 whole entry): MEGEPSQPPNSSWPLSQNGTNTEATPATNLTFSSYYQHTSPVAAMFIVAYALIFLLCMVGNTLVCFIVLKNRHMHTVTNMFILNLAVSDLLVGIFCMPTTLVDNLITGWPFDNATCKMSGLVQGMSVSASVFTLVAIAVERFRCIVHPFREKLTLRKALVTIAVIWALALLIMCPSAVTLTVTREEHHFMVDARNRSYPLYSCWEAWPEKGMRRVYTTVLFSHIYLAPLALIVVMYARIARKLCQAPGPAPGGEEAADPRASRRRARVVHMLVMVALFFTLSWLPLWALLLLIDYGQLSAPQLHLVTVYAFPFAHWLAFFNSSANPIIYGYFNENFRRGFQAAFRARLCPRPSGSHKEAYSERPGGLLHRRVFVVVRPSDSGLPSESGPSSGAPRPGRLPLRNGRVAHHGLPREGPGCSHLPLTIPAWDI

Retention_time [1]: 7.57 min
Molecule: CC(C)C[C@H](N)C(=O)N[C@@H](CCCNC(=N)N)C(=O)N[C@@H](Cc1ccc(O)cc1)C(N)=O (H-Leu-Arg-Tyr-NH2)

EC50 (KiSS-1 receptor): 1.6 nM
EC50 [12]: 222 nM
Ratio EC50 (Homo sapiens): > 100
Molecule: CCCCCCCCCCCCCCCC(=O)N[C@@H](CCC(=O)NCCCC[C@H](NC(=O)[C@H](Cc1ccc(O)cc1)NC(C)=O)C(=O)N[C@@H](Cc1c[nH]c2ccccc12)C(=O)N[C@@H](CC(N)=O)C(=O)N[C@@H](CO)C(=O)N[C@@H](Cc1ccccc1)C(=O)NCc1cn([C@@H](CC(C)C)C(=O)N[C@@H](CCCNC(=N)N)C(=O)N[C@@H](Cc2ccc(O)cc2)C(N)=O)nn1)C(=O)O (Ac-YK([γGlu-Palmitoyl])WNSF[Glyψ(1,4-Tz)Leu]RY-NH2)
Activity (Ovis aries [2]): 2400 ng·min/mL
Activity (Ovis aries [3]): 1.1 ng/mL
Activity (Ovis aries [4]): inactive
Time (Ovis aries [5]): >9 h
Activity (Ovis aries [6]): Dose-dependent effect
fold change (FC) (Ovis aries [7]): 40
Activity (Ovis aries [8]): inactive
Activity (Ovis aries [9]): Dose-dependent effect
Activity (Ovis aries [10]): Dose-dependent effect
fold change (FC) (Ovis aries [11]): 25
Activity (Ovis aries [13]): 5.3 ng/mL
Activity (Ovis aries [14]): 13.3 ng/mL
Activity (Ovis aries [15]): 274 ng·min/mL
Activity (Ovis aries [16]): Active

EC50 (KiSS-1 receptor): 2.5 nM
Stability [18]: BLD
Molecule: H-YNWNSFGLRY-NH2
Activity (Ovis aries [17]): 3.3 ng/mL

EC50 (KiSS-1 receptor): 24.4 nM
Molecule: CCCCCCCCCCCCCCCC(=O)N[C@@H](CCC(=O)NCCCC[C@H](NC(=O)[C@H](CC(N)=O)NC(=O)[C@H](Cc1ccc(O)cc1)NC(C)=O)C(=O)N[C@@H](CC(N)=O)C(=O)N[C@@H](CO)C(=O)N[C@@H](Cc1ccccc1)C(=O)NCC(=O)N[C@@H](CC(C)C)C(=O)N[C@@H](CCCNC(=N)N)C(=O)N[C@@H](Cc1ccc(O)cc1)C(N)=O)C(=O)O (Ac-YNK([γGlu-Palmitoyl])NSFGLRY-NH2)

EC50 (KiSS-1 receptor): 0.07 nM
remaining at 6 h, 50 µM [20]: 2.6%
EC50 [12]: > 5000 nM
Ratio EC50 (Homo sapiens): > 10000
Molecule: Ac-YNWNSFGLRY-NH2
Activity (Ovis aries [19]): Active
Activity (Ovis aries [17]): 3.9 ng/mL
Activity (Ovis aries [21]): Active

EC50 (KiSS-1 receptor): 0.6 nM
remaining at 6 h, 50 µM [20]: 61.4%
Molecule: CC(=O)N[C@@H](Cc1ccc(O)cc1)C(=O)N[C@@H](CC(N)=O)C(=O)N[C@@H](Cc1c[nH]c2ccccc12)C(=O)N[C@@H](CC(N)=O)C(=O)N[C@@H](CO)C(=O)N[C@@H](Cc1ccccc1)c1cn(CC(=O)N[C@@H](CC(C)C)C(=O)N[C@@H](CCCNC(=N)N)C(=O)N[C@@H](Cc2ccc(O)cc2)C(N)=O)nn1 (Ac-YNWNS[X1]LRY-NH2)

EC50 (KiSS-1 receptor): > 500 nM
Molecule: CCCCCCCCCCCCCCCC(=O)NCCCC[C@H](NC(=O)[C@H](CC(N)=O)NC(=O)[C@H](Cc1ccc(O)cc1)NC(C)=O)C(=O)N[C@@H](CC(N)=O)C(=O)N[C@@H](CO)C(=O)N[C@@H](Cc1ccccc1)C(=O)NCC(=O)N[C@@H](CC(C)C)C(=O)N[C@@H](CCCNC(=N)N)C(=O)N[C@@H](Cc1ccc(O)cc1)C(N)=O (Ac-YNK(Palmitoyl)NSFGLRY-NH2)

Retention_time [1]: 9.51 min
Molecule: Ac-YNWNSF-OH

EC50 (KiSS-1 receptor): 120 nM
remaining at 6 h, 50 µM [20]: 50.7%
Molecule: CC(=O)N[C@@H](Cc1ccc(O)cc1)C(=O)N[C@@H](CC(N)=O)C(=O)N[C@@H](Cc1c[nH]c2ccccc12)C(=O)N[C@@H](CC(N)=O)C(=O)N[C@@H](CO)C(=O)N[C@@H](Cc1ccccc1)c1cn(Cc2cn([C@@H](CC(C)C)C(=O)N[C@@H](CCCNC(=N)N)C(=O)N[C@@H](Cc3ccc(O)cc3)C(N)=O)nn2)nn1
